Results reported in ChEMBL document CHEMBL5696442, “Discovery of type II inhibitors of TGFβ-activated kinase 1 (TAK1) and mitogen-activated protein kinase kinase kinase kinase 2 (MAP4K2)” (J Med Chem, 2015).

Assays:
[1] = target: T1, Receptor-interacting serine/threonine-protein kinase 4 (Homo sapiens) (UniProt P57078); assay: Inhibition of ANKRD3 Lys1 labeling site in human A-375 cells at 0.05 uM by KiNativ Profiling analysis relative to control; assay type: cell-based
T1 sequence (whole entry): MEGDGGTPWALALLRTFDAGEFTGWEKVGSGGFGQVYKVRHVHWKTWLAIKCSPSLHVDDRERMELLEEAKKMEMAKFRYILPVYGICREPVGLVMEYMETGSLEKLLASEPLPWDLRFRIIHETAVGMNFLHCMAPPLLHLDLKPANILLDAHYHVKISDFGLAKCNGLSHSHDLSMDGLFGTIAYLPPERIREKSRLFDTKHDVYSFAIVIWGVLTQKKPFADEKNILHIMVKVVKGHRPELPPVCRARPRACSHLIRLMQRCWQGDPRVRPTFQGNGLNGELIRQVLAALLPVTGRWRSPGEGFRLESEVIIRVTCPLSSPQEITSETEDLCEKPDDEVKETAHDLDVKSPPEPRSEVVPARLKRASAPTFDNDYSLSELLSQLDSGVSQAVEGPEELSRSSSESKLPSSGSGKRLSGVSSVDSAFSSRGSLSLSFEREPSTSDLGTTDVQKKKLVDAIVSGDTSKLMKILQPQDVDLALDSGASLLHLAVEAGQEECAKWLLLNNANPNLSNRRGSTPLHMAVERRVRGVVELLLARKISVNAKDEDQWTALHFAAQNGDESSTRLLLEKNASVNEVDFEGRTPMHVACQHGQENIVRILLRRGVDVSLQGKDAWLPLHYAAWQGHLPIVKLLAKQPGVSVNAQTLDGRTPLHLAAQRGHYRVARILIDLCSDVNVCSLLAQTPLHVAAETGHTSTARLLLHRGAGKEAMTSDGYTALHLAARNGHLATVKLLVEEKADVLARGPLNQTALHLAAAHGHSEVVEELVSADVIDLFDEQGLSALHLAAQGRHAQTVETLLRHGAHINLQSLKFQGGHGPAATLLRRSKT

[2] = target: T2, Serine/threonine-protein kinase Chk1 (Homo sapiens) (UniProt O14757); assay: Inhibition of CHK1 K2 labeling site in human Huh-7 cells at 10 uM by KiNativ Profiling analysis relative to control; assay type: cell-based
T2 sequence (whole entry): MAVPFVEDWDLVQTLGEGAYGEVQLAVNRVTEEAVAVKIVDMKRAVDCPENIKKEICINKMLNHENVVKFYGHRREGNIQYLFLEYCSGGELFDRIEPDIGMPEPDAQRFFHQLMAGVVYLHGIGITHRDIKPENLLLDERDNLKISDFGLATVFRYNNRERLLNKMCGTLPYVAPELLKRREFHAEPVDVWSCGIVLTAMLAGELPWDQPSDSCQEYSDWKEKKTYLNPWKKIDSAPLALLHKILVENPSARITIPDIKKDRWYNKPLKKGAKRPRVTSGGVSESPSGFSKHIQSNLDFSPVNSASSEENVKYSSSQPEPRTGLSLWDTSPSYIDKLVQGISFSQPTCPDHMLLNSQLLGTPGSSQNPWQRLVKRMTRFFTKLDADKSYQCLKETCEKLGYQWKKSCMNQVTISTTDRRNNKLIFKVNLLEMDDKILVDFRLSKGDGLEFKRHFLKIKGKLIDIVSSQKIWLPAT

[3] = target: T3, Dual specificity mitogen-activated protein kinase kinase 4 (Homo sapiens) (UniProt P45985); assay: Inhibition of MAP2K4 K2 labeling site harbouring IIHRDIKPSNILLDR in human Huh-7 cells at 1 uM by KiNativ Profiling analysis relative to control; assay type: cell-based
T3 sequence (whole entry): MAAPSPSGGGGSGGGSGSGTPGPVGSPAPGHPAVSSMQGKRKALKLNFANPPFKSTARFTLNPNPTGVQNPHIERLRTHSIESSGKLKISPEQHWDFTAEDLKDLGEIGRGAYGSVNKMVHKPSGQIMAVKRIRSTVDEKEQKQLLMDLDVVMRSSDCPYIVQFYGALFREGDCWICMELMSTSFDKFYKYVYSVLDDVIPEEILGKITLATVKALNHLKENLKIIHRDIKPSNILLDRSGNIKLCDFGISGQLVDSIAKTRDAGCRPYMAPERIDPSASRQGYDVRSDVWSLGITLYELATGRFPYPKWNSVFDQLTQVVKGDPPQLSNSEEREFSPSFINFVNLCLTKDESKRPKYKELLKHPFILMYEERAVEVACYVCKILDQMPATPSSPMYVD

[4] = target: Serine/threonine-protein kinase ATR (Homo sapiens) (UniProt Q13535); assay: Inhibition of ATR ATP labeling site in human Huh-7 cells at 10 uM by KiNativ Profiling analysis relative to control; assay type: cell-based
[5] = target: Peripheral plasma membrane protein CASK (Homo sapiens) (UniProt O14936); assay: Inhibition of CASK Lys1 labeling site in human A-375 cells at 5 uM by KiNativ Profiling analysis relative to control
[6] = target: Calcium/calmodulin-dependent protein kinase type 1 (Homo sapiens) (UniProt Q14012); assay: Inhibition of CaMK1a K1 labeling site in human Huh-7 cells at 1 uM by KiNativ Profiling analysis relative to control; assay type: cell-based
[7] = target: Serine/threonine-protein kinase 26 (Homo sapiens) (UniProt Q9P289); assay: Inhibition of MST4 ATP labeling site in human Huh-7 cells at 1 uM by KiNativ Profiling analysis relative to control; assay type: cell-based
[8] = Inhibition of […] K2 labeling site in human Huh-7 cells at 1 uM by KiNativ Profiling analysis relative to control; settings: condition cancer
[9] = target: T3, Dual specificity mitogen-activated protein kinase kinase 4 (Homo sapiens); assay: Inhibition of MAP2K4 Lys2 labeling site in human Huh-7 cell lysate at 1 uM by KiNativ Profiling analysis relative to control; assay type: subcellular
[10] = target: Serine/threonine-protein kinase Nek4 (Homo sapiens) (UniProt P51957); assay: Inhibition of NEK4 Lys2 labeling site in human Huh-7 cell lysate at 1 uM by KiNativ Profiling analysis relative to control; assay type: subcellular
[11] = Inhibition of KHS2 Lys1 labeling site in human Huh-7 cells at 1 uM by KiNativ Profiling analysis relative to control; settings: condition cancer
[12] = target: 5'-AMP-activated protein kinase catalytic subunit alpha-1 (Homo sapiens) (UniProt Q13131); assay: Inhibition of AMPKa1 Lys2 labeling site in human A-375 cells at 0.5 uM by KiNativ Profiling analysis relative to control; assay type: cell-based
Procedure, shortened: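 Intact A375 melanoma cells were treated with compound at 5 or 0.5 μM, then lysed. Lysate kinases were labeled with a lysine-reactive ATP or ADP-biotin probe (KiNativ). Inhibition is read as protection of each kinase labeling site from probe labeling.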

[13] = target: Mitogen-activated protein kinase 11 (Homo sapiens) (UniProt Q15759); assay: Inhibition of p38 beta in human A-375 cells at 5 uM by KiNativ Profiling analysis relative to control; assay type: cell-based
[14] = target: Receptor-interacting serine/threonine-protein kinase 2 (Homo sapiens) (UniProt O43353); assay: Inhibition of RIPK2 (unknown origin) at 1 uM by Ambit Kinomescan binding assay relative to control
Chain of Receptor-interacting serine/threonine-protein kinase 2 (Homo sapiens) (O43353 whole entry): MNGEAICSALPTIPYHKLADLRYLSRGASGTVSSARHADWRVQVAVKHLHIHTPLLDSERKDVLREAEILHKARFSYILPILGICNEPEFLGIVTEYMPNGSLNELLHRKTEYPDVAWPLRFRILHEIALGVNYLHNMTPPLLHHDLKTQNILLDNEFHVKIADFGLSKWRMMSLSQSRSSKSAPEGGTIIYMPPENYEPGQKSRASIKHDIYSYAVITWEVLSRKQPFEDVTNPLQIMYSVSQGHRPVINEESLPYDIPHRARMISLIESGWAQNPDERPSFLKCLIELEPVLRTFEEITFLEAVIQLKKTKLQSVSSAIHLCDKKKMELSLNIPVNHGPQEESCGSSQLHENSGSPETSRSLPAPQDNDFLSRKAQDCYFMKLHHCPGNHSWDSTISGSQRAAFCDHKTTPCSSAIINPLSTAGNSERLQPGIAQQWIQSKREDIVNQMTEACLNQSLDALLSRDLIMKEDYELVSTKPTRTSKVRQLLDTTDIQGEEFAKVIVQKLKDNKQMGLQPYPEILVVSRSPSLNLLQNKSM

Chain of 5'-AMP-activated protein kinase catalytic subunit alpha-1 (Homo sapiens) (Q13131 whole entry, looked up): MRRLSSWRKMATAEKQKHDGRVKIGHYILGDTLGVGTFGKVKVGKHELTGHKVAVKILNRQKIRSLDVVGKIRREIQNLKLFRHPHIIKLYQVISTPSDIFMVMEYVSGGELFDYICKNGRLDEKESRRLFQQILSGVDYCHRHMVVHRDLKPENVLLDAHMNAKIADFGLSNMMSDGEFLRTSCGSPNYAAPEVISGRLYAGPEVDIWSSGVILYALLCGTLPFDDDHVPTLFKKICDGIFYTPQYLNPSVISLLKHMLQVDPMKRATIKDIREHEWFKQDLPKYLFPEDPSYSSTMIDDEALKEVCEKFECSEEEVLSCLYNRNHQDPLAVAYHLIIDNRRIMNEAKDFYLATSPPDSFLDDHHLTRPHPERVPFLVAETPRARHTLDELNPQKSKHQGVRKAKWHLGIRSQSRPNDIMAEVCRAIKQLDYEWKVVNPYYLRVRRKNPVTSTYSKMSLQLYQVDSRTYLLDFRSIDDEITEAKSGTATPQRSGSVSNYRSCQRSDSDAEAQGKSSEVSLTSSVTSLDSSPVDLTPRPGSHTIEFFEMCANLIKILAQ
Chain of Calcium/calmodulin-dependent protein kinase type 1 (Homo sapiens) (Q14012 whole entry, looked up): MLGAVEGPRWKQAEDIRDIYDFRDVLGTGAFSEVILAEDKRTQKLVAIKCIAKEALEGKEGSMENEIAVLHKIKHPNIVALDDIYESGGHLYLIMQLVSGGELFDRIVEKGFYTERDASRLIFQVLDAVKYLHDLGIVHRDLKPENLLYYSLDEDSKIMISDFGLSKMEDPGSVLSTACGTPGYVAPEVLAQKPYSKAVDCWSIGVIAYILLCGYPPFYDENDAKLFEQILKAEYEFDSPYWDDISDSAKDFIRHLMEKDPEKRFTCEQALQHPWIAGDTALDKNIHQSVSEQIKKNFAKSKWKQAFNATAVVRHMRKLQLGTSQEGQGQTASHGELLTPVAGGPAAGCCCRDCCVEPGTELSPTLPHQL
Chain of Serine/threonine-protein kinase ATR (Homo sapiens) (Q13535 whole entry, looked up): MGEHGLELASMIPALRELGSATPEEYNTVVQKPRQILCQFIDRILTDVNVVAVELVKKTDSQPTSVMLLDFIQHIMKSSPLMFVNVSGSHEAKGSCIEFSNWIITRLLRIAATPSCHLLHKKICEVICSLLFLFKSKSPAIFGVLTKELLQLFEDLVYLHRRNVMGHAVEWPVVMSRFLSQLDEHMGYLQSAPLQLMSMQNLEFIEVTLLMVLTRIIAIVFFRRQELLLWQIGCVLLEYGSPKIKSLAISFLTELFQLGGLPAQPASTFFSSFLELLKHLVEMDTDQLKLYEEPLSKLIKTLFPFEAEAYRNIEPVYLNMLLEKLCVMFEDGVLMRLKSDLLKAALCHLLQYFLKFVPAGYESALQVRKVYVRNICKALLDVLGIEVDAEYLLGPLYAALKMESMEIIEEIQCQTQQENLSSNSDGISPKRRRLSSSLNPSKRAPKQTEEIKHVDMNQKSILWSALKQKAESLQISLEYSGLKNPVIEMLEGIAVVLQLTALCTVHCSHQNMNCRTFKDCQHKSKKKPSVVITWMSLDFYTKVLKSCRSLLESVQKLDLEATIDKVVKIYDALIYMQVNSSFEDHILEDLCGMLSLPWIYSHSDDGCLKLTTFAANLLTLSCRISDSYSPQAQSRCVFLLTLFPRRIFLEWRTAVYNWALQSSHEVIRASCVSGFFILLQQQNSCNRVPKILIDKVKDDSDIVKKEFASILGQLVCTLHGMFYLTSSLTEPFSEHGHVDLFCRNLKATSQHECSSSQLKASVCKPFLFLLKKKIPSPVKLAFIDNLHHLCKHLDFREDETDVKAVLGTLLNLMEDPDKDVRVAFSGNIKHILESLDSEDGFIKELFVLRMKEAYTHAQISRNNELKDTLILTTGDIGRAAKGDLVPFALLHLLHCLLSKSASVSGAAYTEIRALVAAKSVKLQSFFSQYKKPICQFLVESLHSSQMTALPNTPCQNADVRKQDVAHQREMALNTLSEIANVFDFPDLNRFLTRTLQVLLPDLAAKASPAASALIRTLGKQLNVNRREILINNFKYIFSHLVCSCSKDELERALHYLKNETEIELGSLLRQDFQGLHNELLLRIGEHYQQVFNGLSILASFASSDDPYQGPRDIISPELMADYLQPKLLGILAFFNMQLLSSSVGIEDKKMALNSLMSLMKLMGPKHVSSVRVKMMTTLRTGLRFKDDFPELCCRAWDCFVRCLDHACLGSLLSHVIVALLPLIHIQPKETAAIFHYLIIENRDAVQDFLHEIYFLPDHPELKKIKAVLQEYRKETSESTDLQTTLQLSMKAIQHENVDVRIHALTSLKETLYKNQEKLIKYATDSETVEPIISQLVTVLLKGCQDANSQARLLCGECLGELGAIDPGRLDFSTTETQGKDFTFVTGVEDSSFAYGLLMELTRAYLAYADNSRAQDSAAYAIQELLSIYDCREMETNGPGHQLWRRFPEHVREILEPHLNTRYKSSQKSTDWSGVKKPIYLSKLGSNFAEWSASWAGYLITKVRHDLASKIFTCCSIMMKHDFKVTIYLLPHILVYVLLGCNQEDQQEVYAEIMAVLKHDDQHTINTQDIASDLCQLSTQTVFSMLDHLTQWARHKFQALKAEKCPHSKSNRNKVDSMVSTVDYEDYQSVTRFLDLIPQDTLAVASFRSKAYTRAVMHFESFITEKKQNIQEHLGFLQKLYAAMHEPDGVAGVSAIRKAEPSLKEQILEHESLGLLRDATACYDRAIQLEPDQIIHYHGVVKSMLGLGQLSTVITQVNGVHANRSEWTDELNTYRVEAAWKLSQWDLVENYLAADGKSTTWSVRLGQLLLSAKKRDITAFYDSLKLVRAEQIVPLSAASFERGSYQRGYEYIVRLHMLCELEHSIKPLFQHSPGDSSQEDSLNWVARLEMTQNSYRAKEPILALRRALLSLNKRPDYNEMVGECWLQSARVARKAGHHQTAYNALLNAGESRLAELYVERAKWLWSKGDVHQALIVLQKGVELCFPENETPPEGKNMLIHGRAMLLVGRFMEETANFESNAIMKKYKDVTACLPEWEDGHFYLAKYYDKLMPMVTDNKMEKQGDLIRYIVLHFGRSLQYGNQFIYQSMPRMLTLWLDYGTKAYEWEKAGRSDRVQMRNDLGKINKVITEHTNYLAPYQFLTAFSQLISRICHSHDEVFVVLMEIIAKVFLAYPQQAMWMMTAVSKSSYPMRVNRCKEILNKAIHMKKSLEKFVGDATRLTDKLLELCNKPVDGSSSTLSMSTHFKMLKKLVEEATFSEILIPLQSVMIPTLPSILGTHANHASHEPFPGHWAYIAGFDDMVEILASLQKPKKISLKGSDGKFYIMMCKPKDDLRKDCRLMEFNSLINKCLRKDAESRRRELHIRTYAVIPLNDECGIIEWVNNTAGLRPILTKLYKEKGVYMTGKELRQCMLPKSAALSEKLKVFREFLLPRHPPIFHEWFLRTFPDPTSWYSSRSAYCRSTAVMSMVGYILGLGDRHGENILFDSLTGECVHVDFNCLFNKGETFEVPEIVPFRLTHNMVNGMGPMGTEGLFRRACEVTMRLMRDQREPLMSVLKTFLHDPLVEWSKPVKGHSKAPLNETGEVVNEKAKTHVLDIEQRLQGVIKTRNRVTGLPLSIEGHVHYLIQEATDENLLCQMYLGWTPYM
Chain of Serine/threonine-protein kinase Nek4 (Homo sapiens) (P51957 whole entry, looked up): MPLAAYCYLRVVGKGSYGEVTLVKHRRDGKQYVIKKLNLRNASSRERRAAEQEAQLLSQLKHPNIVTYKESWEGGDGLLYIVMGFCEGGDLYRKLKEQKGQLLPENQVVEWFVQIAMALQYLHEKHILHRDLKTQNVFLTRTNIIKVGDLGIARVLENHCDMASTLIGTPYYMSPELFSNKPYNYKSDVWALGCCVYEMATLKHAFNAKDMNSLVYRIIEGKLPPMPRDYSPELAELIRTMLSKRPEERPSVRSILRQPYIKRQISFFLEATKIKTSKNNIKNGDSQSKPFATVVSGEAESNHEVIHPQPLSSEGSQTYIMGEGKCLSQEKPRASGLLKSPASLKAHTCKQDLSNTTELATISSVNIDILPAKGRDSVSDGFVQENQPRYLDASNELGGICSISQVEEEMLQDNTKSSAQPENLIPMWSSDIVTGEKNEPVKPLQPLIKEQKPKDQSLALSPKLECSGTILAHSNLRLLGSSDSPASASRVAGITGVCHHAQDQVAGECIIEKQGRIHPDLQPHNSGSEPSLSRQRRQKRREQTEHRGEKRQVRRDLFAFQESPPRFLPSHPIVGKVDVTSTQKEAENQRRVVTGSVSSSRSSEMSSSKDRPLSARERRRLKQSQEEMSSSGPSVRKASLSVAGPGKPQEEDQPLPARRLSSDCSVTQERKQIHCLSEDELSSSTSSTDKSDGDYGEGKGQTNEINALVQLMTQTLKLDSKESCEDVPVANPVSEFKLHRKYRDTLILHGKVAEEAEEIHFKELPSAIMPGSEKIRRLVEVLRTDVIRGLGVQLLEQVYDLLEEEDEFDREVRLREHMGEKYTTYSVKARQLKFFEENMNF

CCN1CCN(Cc2ccc(NC(=O)c3ccc(C)c(Oc4ccnc5[nH]ccc45)c3)cc2C(F)(F)F)CC1
inhibition [1]: 32.4%
inhibition [2]: 3.5%
inhibition [3]: -0.9%
inhibition [4]: 19.8%
inhibition [5]: 6.6%
inhibition [6]: 19%
inhibition [7]: 18%
inhibition at 1 µM [8]: -16%

CNc1cc(Oc2cc(C(=O)Nc3cc(N4CCN(C)CC4)cc(C(F)(F)F)c3)ccc2C)ncn1
inhibition [9]: -3.9%
inhibition [10]: -2.2%
inhibition at 1 µM [11]: 5.3%

CCN1CCN(Cc2ccc(NC(=O)c3ccc(C)c(/C=C/c4cnc5[nH]ccc5c4OC)c3)cc2C(F)(F)F)CC1
inhibition [12]: -8.2%
inhibition [13]: 79.9%
inhibition [14]: 4.5%
